Source: PMC12744579 (Nanotechnology, Science and Applications, 2025)

How the values were obtained:
[1] = In vivo oral gavage study, blood; parameters: species or system New Zealand White rabbits; conditions: male rabbits, 60 g HED
Method in brief: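 Male adult New Zealand White rabbits (3.0 ± 0.3 kg) on high-fibre diet, fasted ~16 h, stratified by body weight, n=6/group. Free or pea-protein-nanoparticle-encapsulated test compound was given by oral gavage at 60 g per 70 kg adult HED, scaled by rabbit body-surface-area factors to an individual per-kg dose. Marginal ear vein blood was sampled pre-dose to 24 h (11 time-points); BHB was measured by assay kit.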

[2] = tested on: rats; conditions: 14 to 21 g/kg bw/day; cited from earlier work

C[C@@H](O)CC(=O)OCC(O)CO (stereo partly drawn) [KM, (R)-3-hydroxybutyrate monoglyceride]
[BHB]max [1]: 1.33 mmol/L | MRT ([1]; blood BHB): 6.60 h | Tmax ([1]; blood BHB): 0.75 h | systemic toxicity in vivo [2]: no systemic toxicity
